Measured values: ChEMBL document CHEMBL1150942, “Anti-AIDS agents. 30. Anti-HIV activity of oleanolic acid, pomolic acid, and structurally related triterpenoids” (J Nat Prod, 1998)
≈ marks a conversion by molar mass, not a printed value.

Key:
[1] = Therapeutic index, ratio of IC50 for human H9 cells to EC50 for HIV1 3B; type: cell-based; conditions: for selectivity ratio: H9 cells (cytotoxicity IC50) and HIV-1 3B (antiviral EC50)
How it was run: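 TI calculated as IC50 (Coulter counts of mock-infected cells after 4 days) divided by EC50 (day-4 supernatant p24 ELISA of infected cells). Both were read from the same 4-day plates.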

H9 cells (Homo sapiens) = assay: Cytotoxicity against human H9 cells after 4 days
[2] = test system: Human immunodeficiency virus 1; assay: Inhibition of HIV-1 replication in acutely infected human H9 cells after 4 days; conditions: H9, 96 h
[3] = test system: Human immunodeficiency virus 1; assay: Antiviral activity against HIV1 in human H9 cells after 4 days; conditions: h9, 96 h
[4] = Homo sapiens, H9, 96 h, read-out: IC50

Row | EC50 [2] [µg/mL] | Activity [3] | Structure (SMILES) | selectivity ratio [1] | IC50 (H9 cells (Homo sapiens); [4]) [µg/mL] | Ratio IC50/EC50 ([1]; h9) | IC50 (H9 cells (Homo sapiens); h9) [µg/mL]
1 |  |  | CC1(C)CC[C@]2(C(=O)O)CC[C@]3(C)C(=CC[C@@H]4[C@@]5(C)CC[C@H](OC(=O)CC(C)(C)C(=O)O)C(C)(C)[C@@H]5CC[C@]43C)[C@@H]2C1 | 22400 | 11.2 (≈ 19.2 µM) |  | 
2 |  |  | CC(C)(CC(=O)O)CC(=O)O[C@H]1CC[C@]2(C)[C@H]3CC=C4[C@@H]5CC(C)(C)CC[C@]5(C(=O)O)CC[C@@]4(C)[C@]3(C)CC[C@H]2C1(C)C | 9.3 | 14.2 (≈ 23.7 µM) |  | 
3 |  |  | CC1(C)CC[C@]2(C(=O)O)CC[C@]3(C)C(=CC[C@@H]4[C@@]5(C)CC[C@H](OC(=O)CCCC(=O)O)C(C)(C)[C@@H]5CC[C@]43C)[C@@H]2C1 | 2.1 | 14.6 (≈ 25.6 µM) |  | 
4 |  |  | CC1(C)CC[C@]2(C(=O)O)CC[C@]3(C)C(=CC[C@@H]4[C@@]5(C)CC[C@H](OC(=O)CC6(CC(=O)O)CCCC6)C(C)(C)[C@@H]5CC[C@]43C)[C@@H]2C1 | 3.9 | 4.7 (≈ 7.52 µM) |  | 
5 | 1.1 (≈ 1.79 µM) |  | CC[C@@](C)(CC(=O)O)CC(=O)O[C@H]1CC[C@]2(C)[C@H]3CC=C4[C@@H]5CC(C)(C)CC[C@]5(C(=O)O)CC[C@@]4(C)[C@]3(C)CC[C@H]2C1(C)C | 4.1 | 4.4 (≈ 7.18 µM) |  | 
6 |  | Not Active | C[C@@H]1CC[C@]2(C(=O)O)CC[C@]3(C)C(=CC[C@@H]4[C@@]5(C)[C@H](O)C(=O)[C@H](O)C(C)(C)[C@@H]5CC[C@]43C)[C@@H]2[C@]1(C)O |  | 40 (≈ 79.6 µM) |  | 
7 | 20 (≈ 41.1 µM) |  | C[C@@H]1CC[C@]2(C(=O)O)CC[C@]3(C)C(=CC[C@@H]4[C@@]5(C)CC(=O)[C@H](O)C(C)(C)[C@@H]5CC[C@]43C)[C@@H]2[C@]1(C)O | 2 | 40 (≈ 82.2 µM) |  | 
8 | 0.5 |  | CC1(C)CC[C@]2(C(=O)[O-])CC[C@]3(C)C(=CC[C@@H]4[C@@]5(C)CC[C@H](O)C(C)(C)[C@@H]5CC[C@]43C)[C@@H]2C1.[K+] |  | 34.3 | 68.6 | 
9 |  | Not Active | CC1(C)CC[C@]2(C(=O)O)CC[C@]3(C)C(=CC[C@@H]4[C@@]5(C)CC[C@H](OC(=O)COCC(=O)O)C(C)(C)[C@@H]5CC[C@]43C)[C@@H]2C1 |  | 22.1 (≈ 38.6 µM) |  | 
10 |  | Not Active | CC1(C)CC[C@]2(C(=O)O)CC[C@]3(C)C(=CC[C@@H]4[C@@]5(C)CC[C@H](OC(=O)C(C)(C)CC(=O)O)C(C)(C)[C@@H]5CC[C@]43C)[C@@H]2C1 |  | 9.7 (≈ 16.6 µM) |  | 
11 | 8.3 (≈ 14.2 µM) |  | C[C@@H](CC(=O)O)CC(=O)O[C@H]1CC[C@]2(C)[C@H]3CC=C4[C@@H]5CC(C)(C)CC[C@]5(C(=O)O)CC[C@@]4(C)[C@]3(C)CC[C@H]2C1(C)C | 3.3 | 27.5 (≈ 47 µM) |  | 
12 | 35 (≈ 69.3 µM) |  | C[C@@H]1CC[C@]2(C(=O)O)CC[C@]3(C)C(=CC[C@@H]4[C@@]5(C)[C@H](O)[C@@H](O)[C@@H](O)C(C)(C)[C@@H]5CC[C@]43C)[C@@H]2[C@]1(C)O | > 2.9 | > 100 |  | 
13 |  | Not Active | C[C@@H]1CC[C@]2(C(=O)O)CC[C@]3(C)C(=CC[C@@H]4[C@@]5(C)[C@H](O)[C@H](O)[C@H](O)C(C)(C)[C@@H]5CC[C@]43C)[C@@H]2[C@]1(C)O |  | > 20 |  | 
14 |  |  | CC1(C)CC[C@]2(C(=O)O)CC[C@]3(C)C(=CC[C@@H]4[C@@]5(C)C[C@@H](O)[C@H](O)[C@@](C)(CO)[C@@H]5CC[C@]43C)[C@@H]2C1 (stereo in doubt; 2) [ARJUNOLIC ACID] |  |  |  | 8 (≈ 16.4 µM)
15 | 15 (≈ 30.7 µM) |  | CC1(C)CC[C@]2(C(=O)O)CC[C@]3(C)C(=CC[C@@H]4[C@@]5(C)C[C@@H](O)[C@H](O)[C@@](C)(CO)[C@@H]5CC[C@]43C)[C@@H]2C1 (stereo in doubt; 3) [ARJUNOLIC ACID] |  |  |  | 36 (≈ 73.7 µM)
16 |  | Not Active | C[C@H]1[C@H](C)CC[C@]2(C(=O)O)CC[C@]3(C)C(=CC[C@@H]4[C@@]5(C)C[C@@H](O)[C@H](O)[C@@](C)(CO)[C@@H]5CC[C@]43C)[C@H]12 [ASIATIC ACID] |  | 9 (≈ 18.4 µM) |  | 
17 | 4 (≈ 8.46 µM) |  | C[C@H]1[C@H](C)CC[C@]2(C(=O)O)CC[C@]3(C)C(=CC[C@@H]4[C@@]5(C)C[C@@H](O)[C@H](O)C(C)(C)[C@@H]5CC[C@]43C)[C@H]12 [COROSOLIC ACID] | 2 | 8 (≈ 16.9 µM) |  | 
18 |  | Not Active | C[C@@H]1CC[C@]2(C(=O)O)CC[C@]3(C)C(=CC[C@@H]4[C@@]5(C)C[C@@H](O)[C@@H](O)C(C)(C)[C@@H]5CC[C@]43C)[C@@H]2[C@]1(C)O [EUSCAPHIC ACID] |  | 37.5 (≈ 76.7 µM) |  | 
19 | 6.1 (≈ 11 µM) |  | CC1(C)CC[C@]2(C(=O)O)CC[C@]3(C)C(=CC[C@@H]4[C@@]5(C)CC[C@H](OC(=O)CCC(=O)O)C(C)(C)[C@@H]5CC[C@]43C)[C@@H]2C1 [OLEANOLIC ACID 3-O-SUCCINATE] | 1.1 | 6.5 (≈ 11.7 µM) |  | 
20 |  |  | CC1(C)CC[C@]2(C(=O)O)CC[C@]3(C)C(=CC[C@@H]4[C@@]5(C)CC[C@H](O)C(C)(C)[C@@H]5CC[C@]43C)[C@@H]2C1 [OLEANOLIC_ACID] |  | 21.8 (≈ 47.7 µM) |  | 
21 | 0.11 (≈ 0.242 µM) |  | CC1(C)CC[C@]2(C(=O)O)CC[C@]3(C)C(=CC[C@@H]4[C@@]5(C)CCC(=O)C(C)(C)[C@@H]5CC[C@]43C)[C@@H]2C1 [OLEANONIC ACID] | 7.3 | 0.8 (≈ 1.76 µM) |  | 
22 | 1.4 (≈ 2.96 µM) |  | C[C@@H]1CC[C@]2(C(=O)O)CC[C@]3(C)C(=CC[C@@H]4[C@@]5(C)CC[C@H](O)C(C)(C)[C@@H]5CC[C@]43C)[C@@H]2[C@]1(C)O [POMOLIC ACID] | 16.6 | 23.3 (≈ 49.3 µM) |  | 
23 |  | Not Active | C[C@@H]1CC[C@]2(C(=O)O)CC[C@]3(C)C(=CC[C@@H]4[C@@]5(C)C[C@@H](O)[C@H](O)C(C)(C)[C@@H]5CC[C@]43C)[C@@H]2[C@]1(C)O [TOMENTIC ACID] |  | 15 (≈ 30.7 µM) |  | 
24 | 2 (≈ 4.38 µM) |  | C[C@H]1[C@H](C)CC[C@]2(C(=O)O)CC[C@]3(C)C(=CC[C@@H]4[C@@]5(C)CC[C@H](O)C(C)(C)[C@@H]5CC[C@]43C)[C@H]12 [URSOLIC ACID] | 3.3 | 6.5 (≈ 14.2 µM) |  | 

Row | Structure (SMILES) | EC50 [2] [µg/mL] | Activity [3] | selectivity ratio [1] | IC50 (H9 cells (Homo sapiens); [4]) [µg/mL] | Ratio IC50/EC50 ([1]; h9) | IC50 (H9 cells (Homo sapiens); h9) [µg/mL]
25 | CC1(C)CC[C@]2(C(=O)O)CC[C@]3(CO)C(=CC[C@@H]4[C@@]5(C)CC[C@H](O)C(C)(C)[C@@H]5CC[C@]43C)[C@@H]2C1 | 4.4 (≈ 9.31 µM) |  | 5.7 | 25 (≈ 52.9 µM) |  | 
26 | C=C(C)[C@@H]1CC[C@]2(C(=O)O)CC[C@]3(C)[C@H](CC[C@@H]4[C@@]5(C)C[C@@H](O)[C@H](O)C(C)(C)[C@@H]5CC[C@]43C)[C@@H]12 [ALPHITOLIC ACID] | 20 (≈ 42.3 µM) |  | 0.25 | 4 (≈ 8.46 µM) |  | 
